What was measured:
Format in all cases: functional
ACHN = assay: Growth inhibition of human ACHN cells after 48 hrs by sulforhodamine B assay
How it was run: (§1)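 Dose–response in each cell line over at least five concentrations at 10-fold dilutions, with 48 h continuous exposure and sulforhodamine B read-out.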

NCI-H460 = assay: Growth inhibition of human NCI-H460 cells after 48 hrs by sulforhodamine B assay; details: NCI-H460, 48 h
How it was run: (§2)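 Panel of 60 human cancer cell lines; for each compound, dose–response curves per cell line measured at a minimum of five concentrations at 10-fold dilutions. Cells exposed continuously to drug for 48 h, and growth was read out by sulforhodamine B staining.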

MCF7 = assay: Growth inhibition of human MCF7 cells after 48 hrs by sulforhodamine B assay; details: MCF7, 48 h; how it was run: as §2
BT-549 = assay: Growth inhibition of human BT549 cells after 48 hrs by sulforhodamine B assay; details: BT-549, 48 h; how it was run: as §1
T47D = assay: Growth inhibition of human T47D cells after 48 hrs by sulforhodamine B assay; how it was run: as §2
COLO 205 = assay: Growth inhibition of human COLO205 cells after 48 hrs by sulforhodamine B assay; details: COLO 205, 48 h; how it was run: as §1
MDA-MB-435 = assay: Growth inhibition of human MDA-MB-435 cells after 48 hrs by sulforhodamine B assay; details: MDA-MB-435, 48 h; how it was run: as §2
SW-620 = assay: Growth inhibition of human SW620 cells after 48 hrs by sulforhodamine B assay; details: SW-620, 48 h; how it was run: as §2
TK-10 = assay: Growth inhibition of human TK10 cells after 48 hrs by sulforhodamine B assay; details: TK-10, 48 h; how it was run: as §2
SNB-19 = assay: Growth inhibition of human SNB19 cells after 48 hrs by sulforhodamine B assay; details: SNB-19, 48 h; how it was run: as §2
OVCAR-3 = assay: Growth inhibition of human OVCAR-3 cells after 48 hrs by sulforhodamine B assay; details: OVCAR-3, 48 h; how it was run: as §2
A549 = assay: Growth inhibition of human A549 cells after 48 hrs by sulforhodamine B assay; details: A549, 48 h; how it was run: as §1
MDA-MB-231 = assay: Growth inhibition of human MDA-MB-231 cells after 48 hrs by sulforhodamine B assay; details: MDA-MB-231, 48 h; how it was run: as §2
UO-31 = assay: Growth inhibition of human UO31 cells after 48 hrs by sulforhodamine B assay; details: UO-31, 48 h; how it was run: as §2
CCRF-CEM = assay: Growth inhibition of human CCRF-CEM cells after 48 hrs by sulforhodamine B assay; how it was run: as §1
HT-29 = assay: Growth inhibition of human HT-29 cells after 48 hrs by sulforhodamine B assay; details: HT-29, 48 h; how it was run: as §2
SK-MEL-2 = assay: Growth inhibition of human SK-MEL-2 cells after 48 hrs by sulforhodamine B assay; details: SK-MEL-2, 48 h; how it was run: as §2
K562 = assay: Growth inhibition of human K562 cells after 48 hrs by sulforhodamine B assay; details: K562, 48 h; how it was run: as §2
[1] = Growth inhibition of human […] cells after 48 hrs by sulforhodamine B assay; how it was run: as §2
HOP-62 = assay: Growth inhibition of human HOP62 cells after 48 hrs by sulforhodamine B assay; details: HOP-62, 48 h; how it was run: as §2
RXF 393 = assay: Growth inhibition of human RXF393 cells after 48 hrs by sulforhodamine B assay; details: RXF 393, 48 h; how it was run: as §2
HL-60 = assay: Growth inhibition of human HL-60(TB) cells after 48 hrs by sulforhodamine B assay; details: HL-60, 48 h; how it was run: as §2
SK-MEL-5 = assay: Growth inhibition of human SK-MEL-5 cells after 48 hrs by sulforhodamine B assay; details: SK-MEL-5, 48 h; how it was run: as §2
SR = assay: Growth inhibition of human SR cells after 48 hrs by sulforhodamine B assay; how it was run: as §2
NCI-H23 = assay: Growth inhibition of human NCI-H23 cells after 48 hrs by sulforhodamine B assay; details: NCI-H23, 48 h; how it was run: as §2
OVCAR-5 = assay: Growth inhibition of human OVCAR5 cells after 48 hrs by sulforhodamine B assay; details: OVCAR-5, 48 h; how it was run: as §2
Hs-578T = assay: Growth inhibition of human Hs 578T cells after 48 hrs by sulforhodamine B assay; how it was run: as §2
SF-295 = assay: Growth inhibition of human SF295 cells after 48 hrs by sulforhodamine B assay; details: SF-295, 48 h; how it was run: as §2
KM12 = assay: Growth inhibition of human KM12 cells after 48 hrs by sulforhodamine B assay; details: KM12, 48 h; how it was run: as §2
DU-145 = assay: Growth inhibition of human DU145 cells after 48 hrs by sulforhodamine B assay; details: DU-145, 48 h; how it was run: as §1

SMILES: COc1cc2c(cc1OCCCCOc1ccc(-c3nc4ccccc4s3)cc1)N=C[C@@H]1CCCN1C2=O
- GI50 (ACHN): 363 nM
- GI50 (NCI-H460): 407 nM
- GI50 (MCF7): 324 nM
- GI50 (BT-549): 182 nM
- GI50 (T47D): 219 nM
- GI50 (COLO 205): 339 nM
- GI50 (MDA-MB-435): 447 nM
- GI50 (SW-620): 427 nM
- GI50 (TK-10): 479 nM
- GI50 (SNB-19): 1510 nM
- GI50 (OVCAR-3): 380 nM
- GI50 (A549): 2630 nM
- GI50 (MDA-MB-231): 269 nM
- GI50 (UO-31): 661 nM
- GI50 (CCRF-CEM): 282 nM
- GI50 (HT-29): 380 nM
- GI50 (SK-MEL-2): 389 nM
- GI50 (K562): 355 nM
- GI50 [1]: 214 nM
- GI50 (HOP-62): 407 nM
- GI50 (RXF 393): 191 nM
- GI50 (HL-60): 380 nM
- GI50 (SK-MEL-5): 347 nM
- GI50 (SR): 21.9 nM
- GI50 (NCI-H23): 741 nM
- GI50 (OVCAR-5): 331 nM
- GI50 (Hs-578T): 501 nM
- GI50 (SF-295): 676 nM
- GI50 (KM12): 550 nM
- GI50 (DU-145): 269 nM

Source: ChEMBL document CHEMBL1177643, “Synthesis, DNA-binding ability and anticancer activity of benzothiazole/benzoxazole-pyrrolo[2,1-c][1,4]benzodiazepine conjugates” (Bioorg Med Chem, 2010)
